# According to ChEMBL document CHEMBL2375244 (J Med Chem, 2013):
# Active and inactive are the calls of the source. No cut-off for these calls is given here.
# Tests used:
# A673 = assay: Induction of apoptosis in human A673 cells assessed as caspase-3 activation at 0.05 uM to 5 uM after 24 hrs by luminescence assay relative to control; format: functional
# Summary of the method: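 Caspase-3/7 activation measured with a Caspase-Glo 3/7 luminescent assay. Cells were plated as for the high-throughput viability assay and exposed for 24 h to serial dilutions. EC50 was obtained from the dose-response.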
# [1] = molecular target: Cyclin-dependent kinase 2 (Homo sapiens) (UniProt P24941); assay: Inhibition of CDK2-mediated Rb phosphorylation at Ser 807/811 in human A673 cells at 0.25 uM after 24 hrs by immunoblotting analysis; format: cell-based
# Summary of the method: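 Asynchronously growing A-673 cells at ~70% confluence were exposed for 24 h to increasing concentrations, then lysed. 50 μg protein per lane on 10% SDS-PAGE, transferred to nitrocellulose. Phospho-Rb Ser807/811 antibody, with β-actin as loading control, detected with fluorescent secondary antibodies on an infrared scanner.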
# BT-549 = assay: Cytotoxicity against human BT549 cells after 72 hrs by resazurin/resorufin-based fluorescence assay; format: functional, cell-based; conditions: BT-549, 72 h
# Summary of the method: (§1)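 CellTiter-Blue viability: 1200 cells per well seeded, incubated overnight at 37 °C, 5% CO₂; drugs serially diluted 2:3 in medium, four replicate wells per concentration plus four diluent-only control wells; 72 h exposure; resazurin reduction to resorufin read by fluorescence (579 nm ex/584 nm em). IC50 is the average of three data sets, each using nine concentrations between 0.004 μM and 12.5 μM.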
# [2] = Cytotoxicity against human RPMI18226 cells after 72 hrs by resazurin/resorufin-based fluorescence assay; format: functional, cell-based; conditions: RPMI18226, 72 h
# HOS-TE85 = assay: Cytotoxicity against human MNNG-HOS cells after 72 hrs by resazurin/resorufin-based fluorescence assay; format: functional, cell-based; conditions: HOS-TE85, 72 h
# [3] = Cytotoxicity against human MDA-MB-436 cells after 72 hrs by resazurin/resorufin-based fluorescence assay; format: functional, cell-based; conditions: MDA-MB-436, 72 h
# SK-ES1 = assay: Cytotoxicity against human SK-ES-1 cells after 72 hrs by resazurin/resorufin-based fluorescence assay; format: functional, cell-based; conditions: SK-ES1, 72 h
# SK-BR-3 = assay: Cytotoxicity against human SK-BR-3 cells after 72 hrs by resazurin/resorufin-based fluorescence assay; format: functional, cell-based; conditions: SK-BR-3, 72 h; summary of the method: as §1
# [4] = Cytotoxicity against mouse TM4 cells after 72 hrs by MTT assay; format: functional, cell-based; conditions: TM4, 72 h
# Summary of the method: (§2)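 Cells kept in RPMI or DMEM with 10% FBS at 37 °C, 5% CO₂ and allowed to attach overnight; 72 h with increasing inhibitor concentrations; then 1 mg/mL MTT for 3 h, DMSO solubilisation, OD read at 540 nm. Testis lines had culture conditions adapted to them. Dose-response in triplicate, 9 concentrations between 0.02 and 100 μM, averaged.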
# [5] = Cytotoxicity against mouse GC-2 cells after 72 hrs by MTT assay; format: functional, cell-based; conditions: GC-2, 72 h; summary of the method: as §2
# MDA-MB-468 = assay: Cytotoxicity against human MDA-MB-468 cells after 72 hrs by MTT assay; format: functional, cell-based; conditions: MDA-MB-468, 72 h; summary of the method: as §2
# [6] = molecular target: Cyclin-dependent kinase 1/cyclin B1 (Homo sapiens) (UniProt P06493+P14635); assay: Inhibition of human CDK1/Cyclin B at 0.1 uM incubated for 15 mins prior to substrate addition measured after 90 mins by P33-radiolabeled assay relative to control; format: protein-complex assay
# [7] = molecular target: CDK2/Cyclin A1 (Homo sapiens) (UniProt P24941+P78396); assay: Inhibition of human CDK2/Cyclin A1 at 0.1 uM incubated for 15 mins prior to substrate addition measured after 90 mins by P33-radiolabeled assay relative to control; format: protein-complex assay
# [8] = molecular target: CDK1/Cyclin E (Homo sapiens) (UniProt P06493+P24864); assay: Inhibition of human CDK1/Cyclin E at 0.1 uM incubated for 15 mins prior to substrate addition measured after 90 mins by P33-radiolabeled assay relative to control; format: protein-complex assay
# [9] = molecular target: CDK6/cyclin D1 (Homo sapiens) (UniProt P24385+Q00534); assay: Inhibition of human CDK6/Cyclin D1 at 0.1 uM incubated for 15 mins prior to substrate addition measured after 90 mins by P33-radiolabeled assay relative to control; format: protein-complex assay
# [10] = molecular target: Mitogen-activated protein kinase 15 (Homo sapiens) (UniProt Q8TD08); assay: Inhibition of human ERK7 at 0.1 uM incubated for 15 mins prior to substrate addition measured after 90 mins by P33-radiolabeled assay relative to control
# [11] = molecular target: Glycogen synthase kinase-3 alpha (Homo sapiens) (UniProt P49840); assay: Inhibition of human GSK3alpha at 0.1 uM incubated for 15 mins prior to substrate addition measured after 90 mins by P33-radiolabeled assay relative to control
# [12] = molecular target: T1, Glycogen synthase kinase-3 beta (Homo sapiens, UniProt P49841); assay: Inhibition of human GSK3beta at 0.1 uM incubated for 15 mins prior to substrate addition measured after 90 mins by P33-radiolabeled assay relative to control
# Target sequence in this assay (P49841 whole entry, looked up): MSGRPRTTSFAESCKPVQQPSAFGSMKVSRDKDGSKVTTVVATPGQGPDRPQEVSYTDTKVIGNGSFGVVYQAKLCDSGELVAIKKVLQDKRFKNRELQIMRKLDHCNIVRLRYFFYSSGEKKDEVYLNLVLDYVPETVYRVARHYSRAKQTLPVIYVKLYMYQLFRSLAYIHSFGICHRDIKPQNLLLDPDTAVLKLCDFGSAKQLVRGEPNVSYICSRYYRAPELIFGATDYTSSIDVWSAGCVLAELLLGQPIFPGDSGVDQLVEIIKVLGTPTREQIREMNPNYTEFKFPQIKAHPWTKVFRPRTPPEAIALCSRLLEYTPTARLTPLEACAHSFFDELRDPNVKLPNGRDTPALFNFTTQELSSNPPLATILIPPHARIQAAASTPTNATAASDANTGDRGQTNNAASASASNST
# [13] = molecular target: Dual specificity tyrosine-phosphorylation-regulated kinase 1A (Homo sapiens) (UniProt Q13627); assay: Inhibition of human DYRK1A at 0.1 uM incubated for 15 mins prior to substrate addition measured after 90 mins by P33-radiolabeled assay relative to control
# [14] = molecular target: Dual specificity protein kinase CLK1 (Homo sapiens) (UniProt P49759); assay: Inhibition of human CLK1 at 0.1 uM incubated for 15 mins prior to substrate addition measured after 90 mins by P33-radiolabeled assay relative to control
# [15] = molecular target: CDK6/cyclin D3 (Homo sapiens) (UniProt P30281+Q00534); assay: Inhibition of human CDK6/Cyclin D3 at 0.1 uM incubated for 15 mins prior to substrate addition measured after 90 mins by P33-radiolabeled assay relative to control; format: protein-complex assay
# [16] = molecular target: T1, Glycogen synthase kinase-3 beta; assay: Inhibition of GSK3beta (unknown origin)-mediated phosphorylation of peptide substrate incubated for 15 mins prior to substrate addition measured after 90 mins by P33-radiolabeled assay
# Target sequence in this assay (P49841 whole entry): as the sequence (P49841 whole entry, looked up) above
# [17] = molecular target: Cyclin-dependent kinase 7/ cyclin H (Homo sapiens, UniProt P50613); assay: Inhibition of CDK7/Cyclin H (unknown origin)-mediated phosphorylation of peptide substrate incubated for 15 mins prior to substrate addition measured after 90 mins by P33-radiolabeled assay; format: protein-complex assay
# CDK6/cyclin D1 = CDK6/cyclin D1 (Homo sapiens, UniProt Q00534); assay: Inhibition of CDK6/Cyclin D1 (unknown origin)-mediated phosphorylation of peptide substrate incubated for 15 mins prior to substrate addition measured after 90 mins by P33-radiolabeled assay; format: protein-complex assay
# CDK3/Cyclin E = CDK3/Cyclin E (Homo sapiens, UniProt Q00526); assay: Inhibition of CDK3/Cyclin E (unknown origin)-mediated phosphorylation of peptide substrate incubated for 15 mins prior to substrate addition measured after 90 mins by P33-radiolabeled assay; format: protein-complex assay
# CDK2/Cyclin A1 = CDK2/Cyclin A1 (Homo sapiens, UniProt P24941); assay: Inhibition of CDK2/Cyclin A1 (unknown origin)-mediated phosphorylation of peptide substrate incubated for 15 mins prior to substrate addition measured after 90 mins by P33-radiolabeled assay; format: protein-complex assay
# CDK2/Cyclin A2 = CDK2/Cyclin A2 (Homo sapiens, UniProt P24941); assay: Inhibition of CDK2/Cyclin A (unknown origin)-mediated phosphorylation of peptide substrate incubated for 15 mins prior to substrate addition measured after 90 mins by P33-radiolabeled assay; format: protein-complex assay
# Dual specificity protein kinase CLK1 (Homo sapiens), sequence (P49759 whole entry, looked up): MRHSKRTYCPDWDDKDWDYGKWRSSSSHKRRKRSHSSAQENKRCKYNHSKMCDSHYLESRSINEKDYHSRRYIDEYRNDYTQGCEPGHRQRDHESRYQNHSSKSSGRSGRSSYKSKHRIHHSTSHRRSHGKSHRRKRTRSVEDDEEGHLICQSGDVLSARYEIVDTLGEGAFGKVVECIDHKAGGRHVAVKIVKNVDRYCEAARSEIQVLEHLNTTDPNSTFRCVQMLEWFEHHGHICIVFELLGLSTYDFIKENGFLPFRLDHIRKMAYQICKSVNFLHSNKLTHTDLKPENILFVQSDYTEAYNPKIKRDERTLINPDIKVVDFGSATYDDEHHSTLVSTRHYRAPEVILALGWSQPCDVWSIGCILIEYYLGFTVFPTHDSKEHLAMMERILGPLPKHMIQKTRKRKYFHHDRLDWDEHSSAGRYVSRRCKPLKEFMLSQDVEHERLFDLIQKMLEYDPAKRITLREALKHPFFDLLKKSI
# CDK3/Cyclin E, sequence (P24864 whole entry): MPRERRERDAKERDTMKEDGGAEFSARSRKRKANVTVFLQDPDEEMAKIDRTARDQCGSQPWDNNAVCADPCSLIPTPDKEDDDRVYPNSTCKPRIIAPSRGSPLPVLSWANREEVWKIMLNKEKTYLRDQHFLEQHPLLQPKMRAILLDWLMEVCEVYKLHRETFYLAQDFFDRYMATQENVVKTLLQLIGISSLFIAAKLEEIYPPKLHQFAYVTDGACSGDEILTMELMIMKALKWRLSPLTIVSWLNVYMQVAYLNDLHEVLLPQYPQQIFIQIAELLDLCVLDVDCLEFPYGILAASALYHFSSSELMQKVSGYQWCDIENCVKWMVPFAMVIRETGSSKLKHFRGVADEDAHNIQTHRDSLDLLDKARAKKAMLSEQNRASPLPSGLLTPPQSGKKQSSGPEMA
# CDK3/Cyclin E, sequence (Q00526 whole entry): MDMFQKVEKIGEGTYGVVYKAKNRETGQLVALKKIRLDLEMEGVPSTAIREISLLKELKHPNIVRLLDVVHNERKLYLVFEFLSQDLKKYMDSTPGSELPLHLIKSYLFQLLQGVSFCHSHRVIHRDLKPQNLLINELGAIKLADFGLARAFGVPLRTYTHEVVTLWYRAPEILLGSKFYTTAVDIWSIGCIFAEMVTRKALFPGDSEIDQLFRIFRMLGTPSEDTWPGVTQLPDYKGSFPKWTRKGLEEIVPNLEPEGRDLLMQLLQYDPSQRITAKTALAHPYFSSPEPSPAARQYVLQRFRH
# CDK1/Cyclin E (Homo sapiens), sequence (P06493 whole entry, looked up): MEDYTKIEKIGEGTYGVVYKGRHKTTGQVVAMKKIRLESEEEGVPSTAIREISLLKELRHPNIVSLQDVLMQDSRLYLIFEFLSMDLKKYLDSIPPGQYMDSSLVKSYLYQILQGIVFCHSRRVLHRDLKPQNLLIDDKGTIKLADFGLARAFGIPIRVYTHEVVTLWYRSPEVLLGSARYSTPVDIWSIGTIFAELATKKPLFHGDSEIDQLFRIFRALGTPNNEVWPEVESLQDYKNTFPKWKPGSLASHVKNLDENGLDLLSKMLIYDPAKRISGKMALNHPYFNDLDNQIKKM
# CDK1/Cyclin E (Homo sapiens), sequence (P24864 whole entry, looked up): as the sequence (P24864 whole entry) above
# Cyclin-dependent kinase 1/cyclin B1 (Homo sapiens), sequence (P06493 whole entry, looked up): as the sequence (P06493 whole entry, looked up) above
# Cyclin-dependent kinase 1/cyclin B1 (Homo sapiens), sequence (P14635 whole entry, looked up): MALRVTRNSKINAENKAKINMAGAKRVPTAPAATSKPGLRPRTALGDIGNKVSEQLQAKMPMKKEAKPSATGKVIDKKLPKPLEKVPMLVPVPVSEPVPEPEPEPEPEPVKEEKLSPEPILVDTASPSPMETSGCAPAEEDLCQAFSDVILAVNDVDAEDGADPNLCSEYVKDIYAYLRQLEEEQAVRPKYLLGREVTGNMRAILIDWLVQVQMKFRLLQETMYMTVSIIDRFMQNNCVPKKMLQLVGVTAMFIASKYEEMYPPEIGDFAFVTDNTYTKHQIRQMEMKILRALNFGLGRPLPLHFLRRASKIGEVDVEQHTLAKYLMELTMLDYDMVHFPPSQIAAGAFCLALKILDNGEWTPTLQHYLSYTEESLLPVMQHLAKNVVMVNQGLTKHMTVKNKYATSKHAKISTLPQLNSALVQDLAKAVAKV
# Cyclin-dependent kinase 7/ cyclin H, sequence (P51946 whole entry): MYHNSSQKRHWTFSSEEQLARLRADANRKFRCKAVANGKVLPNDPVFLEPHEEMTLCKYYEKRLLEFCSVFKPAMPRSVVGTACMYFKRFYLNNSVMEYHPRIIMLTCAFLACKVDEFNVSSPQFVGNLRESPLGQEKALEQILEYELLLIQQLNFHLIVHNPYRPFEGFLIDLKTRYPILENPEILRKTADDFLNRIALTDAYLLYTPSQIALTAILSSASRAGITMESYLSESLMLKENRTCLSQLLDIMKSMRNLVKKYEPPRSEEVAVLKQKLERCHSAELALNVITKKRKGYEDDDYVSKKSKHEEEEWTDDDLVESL
# Cyclin-dependent kinase 7/ cyclin H, sequence (P50613 whole entry): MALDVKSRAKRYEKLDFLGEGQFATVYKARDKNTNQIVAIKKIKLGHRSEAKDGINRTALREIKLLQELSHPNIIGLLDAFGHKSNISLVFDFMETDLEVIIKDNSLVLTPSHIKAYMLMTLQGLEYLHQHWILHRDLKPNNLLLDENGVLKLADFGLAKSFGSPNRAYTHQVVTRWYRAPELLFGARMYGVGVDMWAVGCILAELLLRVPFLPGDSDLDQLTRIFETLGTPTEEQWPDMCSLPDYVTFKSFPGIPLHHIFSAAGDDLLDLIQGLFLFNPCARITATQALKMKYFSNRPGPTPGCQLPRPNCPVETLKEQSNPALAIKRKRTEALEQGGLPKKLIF
# Glycogen synthase kinase-3 alpha (Homo sapiens), sequence (P49840 2-483 limits assumed): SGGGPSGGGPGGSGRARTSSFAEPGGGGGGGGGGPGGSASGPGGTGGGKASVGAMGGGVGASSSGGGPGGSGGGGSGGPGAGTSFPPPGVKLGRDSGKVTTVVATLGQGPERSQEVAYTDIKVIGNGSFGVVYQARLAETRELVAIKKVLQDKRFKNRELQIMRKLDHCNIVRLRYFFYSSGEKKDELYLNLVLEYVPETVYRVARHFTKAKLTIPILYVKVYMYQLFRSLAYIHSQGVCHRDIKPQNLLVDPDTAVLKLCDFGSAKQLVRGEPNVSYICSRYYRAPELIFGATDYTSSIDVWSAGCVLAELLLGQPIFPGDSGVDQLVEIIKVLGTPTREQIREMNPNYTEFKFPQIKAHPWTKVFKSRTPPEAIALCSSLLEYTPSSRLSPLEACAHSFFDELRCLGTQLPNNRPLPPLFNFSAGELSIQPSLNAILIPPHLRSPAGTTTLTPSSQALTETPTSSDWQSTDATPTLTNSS
# CDK6/cyclin D1, sequence (P24385 whole entry): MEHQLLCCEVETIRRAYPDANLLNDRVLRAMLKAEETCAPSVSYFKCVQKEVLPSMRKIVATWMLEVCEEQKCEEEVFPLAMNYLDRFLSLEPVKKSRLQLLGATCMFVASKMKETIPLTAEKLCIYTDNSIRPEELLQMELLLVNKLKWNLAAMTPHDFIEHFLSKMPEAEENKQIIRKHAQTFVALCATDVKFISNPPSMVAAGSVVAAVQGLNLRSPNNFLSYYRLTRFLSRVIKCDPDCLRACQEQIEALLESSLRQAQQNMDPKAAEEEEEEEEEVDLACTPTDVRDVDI
# CDK6/cyclin D1, sequence (Q00534 whole entry): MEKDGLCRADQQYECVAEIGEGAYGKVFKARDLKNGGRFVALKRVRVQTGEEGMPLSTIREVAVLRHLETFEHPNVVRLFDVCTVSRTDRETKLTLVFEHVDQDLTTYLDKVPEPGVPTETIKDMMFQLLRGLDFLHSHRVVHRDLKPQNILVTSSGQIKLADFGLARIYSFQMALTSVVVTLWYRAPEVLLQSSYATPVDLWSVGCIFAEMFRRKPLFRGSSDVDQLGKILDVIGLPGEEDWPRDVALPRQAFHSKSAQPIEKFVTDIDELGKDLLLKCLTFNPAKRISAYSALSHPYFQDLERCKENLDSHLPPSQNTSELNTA
compound,measurement,setting,value
Nc1nc(Nc2ccc(S(N)(=O)=O)cc2)sc1C(=O)c1ccccc1[N+](=O)[O-],Activity,A673,196%
same,inhibition,[1],Active
same,IC50,BT-549,> 10000 nM
same,IC50,[2],> 10000 nM
same,IC50,HOS-TE85,3000 nM
same,IC50,[3],2000 nM
same,IC50,SK-ES1,560 nM
same,IC50,SK-BR-3,490 nM
same,IC50,[4],16000 nM
same,IC50,[5],9000 nM
same,IC50,MDA-MB-468,300 nM
same,inhibition,[6],90%
same,inhibition,[7],90%
same,inhibition,[8],80%
same,inhibition,[9],80%
same,inhibition,[10],70%
same,inhibition,[11],75%
same,inhibition,[12],60%
same,inhibition,[13],50%
same,inhibition,[14],50%
same,inhibition,[15],85%
same,IC50,[16],107 nM
same,IC50,[17],> 1000 nM
same,IC50,CDK6/cyclin D1,6.6 nM
same,IC50,CDK3/Cyclin E,38 nM
same,IC50,CDK2/Cyclin A1,1.8 nM
same,IC50,CDK2/Cyclin A2,1.1 nM
